Active and inactive are the calls of the source. The rule behind the calls is not given here.
What was measured:
Vaccinia virus [1] = experiment: Antiviral activity against vaccinia virus IHD-J in BSC40 cells by CPE assay; type: functional, organism-based; conditions: Orthopoxvirus vaccinia, BSC-40
[2] = Cytotoxicity against vaccinia virus IHD-J infected BSC40 cells; type: cell-based, Macaca mulatta; conditions: rhesus monkey, BSC-40 cells infected with vaccinia virus IHD-J
Variola virus [3] = experiment: Antiviral activity against variola virus BUT virus by CPE assay; type: functional, organism-based
Camelpox virus = experiment: Antiviral activity against camelpox virus by CPE assay; type: functional, organism-based
Variola virus [4] = experiment: Antiviral activity against variola virus BSH virus by CPE assay; type: functional, organism-based
Monkeypox virus = experiment: Antiviral activity against monkeypox virus by CPE assay; type: functional, organism-based
Cowpox virus = experiment: Antiviral activity against cowpox virus by CPE assay; type: functional, organism-based
Cynomolgus monkey = experiment: Toxicity in cynomolgus monkey at 600 mg/kg after 28 days; type: organism-based, Macaca fascicularis; parameters: dose 600 mg/kg; conditions: in vivo, 672 h
Outline: (§1)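 Animals received 28-day repeat dosing, and the no observable adverse effect level (NOAEL) was determined.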

Mus musculus = experiment: Toxicity in mouse at 2000 mg/kg after 28 days; type: organism-based; parameters: dose 2000 mg/kg; conditions: in vivo, 672 h; outline: as §1
[5] = Metabolic stability in mouse Liver S9 fraction; type: ADME, subcellular
Outline: (§2)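 Compound was incubated with liver S-9 extracts from each species, with NADPH added. Loss of parent compound was followed by LC/MS and reported as half-life in minutes.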

Vaccinia virus [6] = experiment: Antiviral activity assessed as inhibition of extracellular virus formation in vaccinia virus IHD-J infected BSC40 cells at 5 uM after 24 hrs; type: functional, organism-based; conditions: Orthopoxvirus vaccinia, BSC-40
[7] = Metabolic stability in monkey Liver S9 fraction; type: ADME, subcellular, Macaca mulatta; conditions: rhesus monkey; outline: as §2
[8] = Metabolic stability in human Liver S9 fraction; type: ADME, subcellular; outline: as §2
[9] = Metabolic stability in dog Liver S9 fraction; type: ADME, subcellular, Canis lupus familiaris; outline: as §2
[10] = Half life in rat at 2 mg/kg, po; type: ADME, organism-based; parameters: dose 2 mg/kg, route oral; conditions: in vivo
Outline: (§3)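 Rats were dosed orally in 0.75% Methocell/1% Tween vehicle, and a separate intravenous arm was run to derive bioavailability. Plasma concentration–time data gave Tmax, Cmax, AUC, t1/2, clearance, Vss and %F.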

[11] = Metabolic stability in rat Liver S9 fraction; type: ADME, subcellular; outline: as §2
[12] = Cmax in rat at 2 mg/kg, po; type: ADME, organism-based; parameters: dose 2 mg/kg, route oral; conditions: in vivo; outline: as §3
[13] = Clearance in rat at 2 mg/kg, po; type: ADME, organism-based; parameters: dose 2 mg/kg, route oral; conditions: in vivo; outline: as §3
Rattus norvegicus = experiment: Volume of distribution at steady state in rat at 2 mg/kg, po; type: ADME, organism-based; parameters: dose 2 mg/kg, route oral; conditions: in vivo; outline: as §3
Human betaherpesvirus 5 = experiment: Antiviral activity against human cytomegalovirus AD169 by plaque reduction assay; type: functional, organism-based; conditions: Human betaherpesvirus 5, AD169
[14] = Oral bioavailability in rat at 2 mg/kg, po; type: ADME, organism-based; conditions: in vivo; outline: as §3
Human alphaherpesvirus 1 = experiment: Antiviral activity against HSV1 KOS by plaque reduction assay; type: functional, organism-based; conditions: Human alphaherpesvirus 1, KOS
[15] = system: Respiratory syncytial virus; experiment: Antiviral activity against RSV A by plaque reduction assay; type: functional, organism-based; conditions: human respiratory syncytial virus
[16] = system: Bovine viral diarrhea virus 1; experiment: Antiviral activity against BVDV NADL by plaque reduction assay; type: functional, organism-based; conditions: Bovine viral diarrhea virus isolates and strains
Rotavirus = experiment: Antiviral activity against rotavirus by plaque reduction assay; type: functional, organism-based
[17] = AUC in rat at 2 mg/kg, po; type: ADME, organism-based; parameters: dose 2 mg/kg, route oral; conditions: plasma; outline: as §3
[18] = Tmax in rat at 2 mg/kg, po; type: ADME, organism-based; parameters: dose 2 mg/kg, route oral; conditions: in vivo; outline: as §3

| SMILES | EC50 (Vaccinia virus [1]) [nM] | CC50 [2] [nM] | EC50 (Variola virus [3]) [nM] | EC50 (Camelpox virus) [nM] | EC50 (Variola virus [4]) [nM] | EC50 (Monkeypox virus) [nM] | further results |
| --- | --- | --- | --- | --- | --- | --- | --- |
| O=C(NN1C(=O)[C@@H]2C3C=CC(C4CC43)[C@@H]2C1=O)c1cccnc1 (stereo partly specified) | 740 | > 100000 | – | – | – | – | – |
| O=C(NN1C(=O)[C@@H]2C3C=CC(C4CC43)[C@@H]2C1=O)c1ccncc1 (stereo partly specified) | 500 | > 100000 | 220 | 110 | 400 | 150 | – |
| Cn1cccc1C(=O)NN1C(=O)[C@@H]2C3C=CC(C4CC43)[C@@H]2C1=O (stereo partly specified) | 15800 | > 100000 | – | – | – | – | – |
| O=C(NN1C(=O)[C@@H]2C3C=CC(C4CC43)[C@@H]2C1=O)c1cccc(Br)c1 (stereo partly specified) | 50 | > 100000 | – | – | – | – | – |
| O=C(NN1C(=O)[C@@H]2C3C=CC(C4CC43)[C@@H]2C1=O)c1ccccn1 (stereo partly specified) | > 20000 | > 100000 | 10000 | 4200 | > 20000 | > 16000 | – |
| O=C(NN1C(=O)[C@@H]2C3C=CC(C4CC43)[C@@H]2C1=O)c1ccccc1Cl (stereo partly specified) | 3000 | > 100000 | – | – | – | – | EC50 (Cowpox virus): > 20000 nM |
| O=C(NN1C(=O)[C@@H]2C3C=CC(C4CC43)[C@@H]2C1=O)c1ccccc1Br (stereo partly specified) | 2300 | > 100000 | 1400 | 3800 | 3300 | 3600 | – |
| O=C(NN1C(=O)[C@@H]2C3C=CC(C4CC43)[C@@H]2C1=O)c1cccc(Cl)c1 (stereo partly specified) | 40 | > 100000 | – | – | – | – | EC50 (Cowpox virus): 600 nM |
| O=C(NN1C(=O)[C@@H]2C3CCC(C4CC43)[C@@H]2C1=O)c1ccc(C(F)(F)F)cc1 (stereo partly specified) | 20 | > 100000 | 10 | 30 | 200 | 80 | – |
| O=C(NN1C(=O)[C@@H]2C3C=CC(C4CC43)[C@@H]2C1=O)c1ccc(C(F)(F)F)cc1 (stereo partly specified) | 40 | > 100000 | 20 | 10 | 50 | 10 | Activity (Cynomolgus monkey): Non-toxic; Activity (Mus musculus): Non-toxic; half-life [5]: > 3.33 h; Activity (Vaccinia virus [6]): Active; half-life [7]: > 3.33 h; half-life [8]: > 3.33 h; half-life [9]: > 3.33 h; half-life [10]: 4.2 h; half-life [11]: > 3.33 h; Cmax [12]: 920 ng/mL; CL/F [13]: 8.67 mL/min/kg; Vss (Rattus norvegicus): 0.6 L/kg; EC50 (Human betaherpesvirus 5): > 40000 nM; bioavailability [14]: 31%; EC50 (Human alphaherpesvirus 1): > 40000 nM; EC50 [15]: > 40000 nM; EC50 [16]: > 40000 nM; EC50 (Rotavirus): > 40000 nM; AUC [17]: 6100 ng·h/mL; Tmax [18]: 2.2 h |
| CN(C)c1ccc(C(=O)NN2C(=O)[C@@H]3C4C=CC(C5CC54)[C@@H]3C2=O)cc1 (stereo partly specified) | 2000 | > 100000 | – | – | – | – | – |
| O=C(NN1C(=O)[C@@H]2C3C=CC(C4CC43)[C@@H]2C1=O)c1ccc([N+](=O)[O-])cc1 (stereo partly specified) | 20 | > 86000 | – | – | – | – | – |
| O=C(NN1C(=O)[C@@H]2C3C=CC(C4CC43)[C@@H]2C1=O)c1ccc(Br)cc1 (stereo partly specified) | 20 | > 100000 | 20 | 10 | 50 | 10 | half-life [5]: > 3.33 h; half-life [7]: > 3.33 h; half-life [8]: 0.95 h; half-life [9]: > 3.33 h; half-life [11]: > 3.33 h |
| COc1ccc(C(=O)NN2C(=O)[C@@H]3C4C=CC(C5CC54)[C@@H]3C2=O)cc1 (stereo partly specified) | 2200 | > 100000 | – | – | – | – | – |
| O=C(NN1C(=O)[C@@H]2C3C=CC(C4CC43)[C@@H]2C1=O)c1ccc(Cl)cc1 (stereo partly specified) | 20 | > 100000 | – | – | – | – | EC50 (Cowpox virus): 770 nM |
| Cc1cc(C(=O)NN2C(=O)[C@@H]3C4C=CC(C5CC54)[C@@H]3C2=O)[nH]n1 (stereo partly specified) | 7100 | > 100000 | – | – | – | – | – |
| Nc1ccc(C(=O)NN2C(=O)[C@@H]3C4C=CC(C5CC54)[C@@H]3C2=O)cc1 (stereo partly specified) | 7700 | > 92000 | – | – | – | – | – |

— ChEMBL document CHEMBL1142975 (J Med Chem, 2007)
